Test results reported in ChEMBL document CHEMBL1132406, “Synthesis and structure-activity relationships of phenylenebis(methylene)-linked bis-azamacrocycles that inhibit HIV-1 and HIV-2 replication by antagonism of the chemokine receptor CXCR4” (J Med Chem, 1999).
pEC50, pIC50: −log10 of the molar value.

Assays:
[1] = system: Human immunodeficiency virus 2; test: Antiviral effective concentration for Inhibitory activity on HIV-2(ROD) replication in MT-4 cells; type: functional, organism-based; conditions: Human immunodeficiency virus 2, MT4
Procedure, shortened: (§1)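 MT-4 cells infected at MOI 0.01 (100 × CCID50) with HIV-1 (IIIB) or HIV-2 (ROD) in presence of graded compound concentrations; antiviral and cytotoxicity run in parallel, CC50 on mock-infected cells. After 5 days of growth, viable cells counted by MTT colorimetry. EC50 = concentration protecting 50% of infected cells from cytopathicity; values averaged over several experiments.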

[2] = system: Human immunodeficiency virus 1; test: Antiviral effective concentration for Inhibitory activity on HIV-1(IIIB) replication in MT-4 cells; type: functional, organism-based; conditions: Human immunodeficiency virus 1, MT4; procedure, shortened: as §1
MT4 = test: 50% cytotoxic concentration was tested against HIV infected MT-4 cells; type: functional; conditions: Homo sapiens, in the assay text read “mock-infected” for “HIV infected”; procedure, shortened: as §1
[3] = biological target: C-X-C chemokine receptor type 4 (Homo sapiens, UniProt P61073); test: Inhibitory activity against CXCR4-specific monoclonal antibody 12G5 (mAb-12G5) binding to human chemokinin receptor CXCR4 in lymphocytic SUP-T1 cells; type: cell-based
Procedure, shortened: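 SUP-T1 cells preincubated with compound or PBS 15 min at room temperature, washed, then exposed to CXCR4 mAb 12G5 for 30 min, washed, stained with FITC goat anti-mouse antibody for 30 min at room temperature. Flow cytometry measured percent positive cells and MFI; inhibition derived from MFI, IC50 calculated.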

Sequence of C-X-C chemokine receptor type 4 (P61073 whole entry): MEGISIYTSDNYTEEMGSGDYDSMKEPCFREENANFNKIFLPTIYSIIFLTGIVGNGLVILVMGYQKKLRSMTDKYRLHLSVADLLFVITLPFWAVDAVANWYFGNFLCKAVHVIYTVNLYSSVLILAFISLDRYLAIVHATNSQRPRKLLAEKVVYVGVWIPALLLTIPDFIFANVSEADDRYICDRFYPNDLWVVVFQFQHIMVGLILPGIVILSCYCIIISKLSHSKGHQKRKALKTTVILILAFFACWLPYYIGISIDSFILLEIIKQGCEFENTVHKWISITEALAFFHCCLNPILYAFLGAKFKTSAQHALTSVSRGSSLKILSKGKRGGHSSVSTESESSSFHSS

| SMILES | pEC50 [1] | pEC50 [2] | CC50 (MT4) | pIC50 [3] |
| --- | --- | --- | --- | --- |
| c1cc2nc(c1)CCNCCCN(Cc1ccc(CN3CCCNCCc4cccc(n4)CCNCCC3)cc1)CCCNCC2 | 5.92 | 6.38 | 142 µM | – |
| c1cc(CN2CCCNCCOCCNCCC2)ccc1CN1CCCNCCOCCNCCC1 | – | 5.35 | > 244 µM | – |
| Clc1cc2nc(c1)CNCCCN(Cc1ccc(CN3CCCNCc4cc(Cl)cc(n4)CNCCC3)cc1)CCCNC2 | 6.12 | 6.12 | 17.8 µM | 5.24 |
| c1cc(CN2CCCNCCCCCNCCC2)ccc1CN1CCCNCCCCCNCCC1 | – | 5.02 | 133 µM | < 4.46 |
| c1cc2nc(c1)CNCCN(Cc1ccc(CN3CCNCc4cccc(n4)CNCC3)cc1)CCNC2 | 6.90 | 6.28 | 8.5 µM | 5.36 |
| c1cc(CN2CCCSCCSCCCNCC2)ccc1CN1CCCSCCSCCCNCC1 | < 5.17 | < 5.17 | 6.8 µM | < 4.46 |
| c1ccc(-c2cc3nc(c2)CNCCCN(Cc2ccc(CN4CCCNCc5cc(-c6ccccc6)cc(n5)CNCCC4)cc2)CCCNC3)cc1 | – | 5.76 | 19.3 µM | – |
| c1cc(CN2CCNCc3cccc(n3)CNCC2)cc(CN2CCNCc3cccc(n3)CNCC2)c1 | 8.60 | 7.01 | 30 µM | – |
| Oc1cc2nc(c1)CNCCCN(Cc1ccc(CN3CCCNCc4cc(O)cc(n4)CNCCC3)cc1)CCCNC2 | 3.70 | 3.76 | 200 µM | < 4.46 |
| c1cc(CN2CCCOCCOCCCNCC2)ccc1CN1CCCOCCOCCCNCC1 | < 3.44 | < 3.44 | > 363 µM | < 4.46 |
| c1cc(CN2CCCNCc3cncc(n3)CNCCC2)ccc1CN1CCCNCc2cncc(n2)CNCCC1 | 4.68 | 4.51 | 209 µM | < 4.46 |
| c1cc(CN2CCCNCCNCCCNCC2)ccc1CN1CCCNCCNCCCNCC1 | – | – | > 421 µM | – |
| c1cc(CN2CCCNCCNCCNCCC2)ccc1CN1CCCNCCNCCNCCC1 | 7.37 | 7.47 | > 421 µM | 7.17 |
| c1cc2nc(c1)CCNCCN(Cc1ccc(CN3CCNCCc4cccc(n4)CCNCC3)cc1)CCNCC2 | 8.80 | 9.10 | 194 µM | 9.00 |
| COc1cc2nc(c1)CNCCCN(Cc1ccc(CN3CCCNCc4cc(OC)cc(n4)CNCCC3)cc1)CCCNC2 | 5.07 | 5.51 | 216 µM | – |
| c1cc2cc(c1)CNCCCN(Cc1ccc(CN3CCCNCc4cccc(c4)CNCCC3)cc1)CCCNC2 | – | 5.10 | 133 µM | – |
| c1cc2nc(c1)CNCCCN(Cc1ccc(CN3CCCNCc4cccc(n4)CNCCC3)cc1)CCCNC2 | – | 6.27 | 199 µM | – |
